This note sets out measurements from ChEMBL document CHEMBL1144666, “Indoleamine 2,3-dioxygenase is the anticancer target for a novel series of potent naphthoquinone-based inhibitors” (J Med Chem, 2008).

The structures appear in SMILES notation. pIC50, pKi: −log10 of the molar value. The source made the active and inactive calls. The calls are words filed in the database; no cut-off is given here.

The subject of one experiment is B16-F10. The experiment can be described thus: Antitumor activity in mouse B16-F10 cells isografted athymic NCr-nu/nu mouse at 25 mg/kg, ip qd for 5 days. The format is functional, organism-based. Also on record: dose 25 mg/kg.
Settings: not given
In short, it runs like this: (§1)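 Mice given 1 × 10^5 B16-F10 melanoma cells s.c.; i.p. dosing at 25 mg/kg qd 5 days a week begins 7 days later and runs until the experiment ends. Tumors are measured by caliper twice weekly until control tumors reach ~5000 mm3. Data are mean tumor size ± SEM. Treated and untreated groups are compared at study end by two-tailed Mann–Whitney test.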
On to `CC1=CC(=O)c2ccccc2C1=O` [MENADIONE], for which the outcome was inactive.

The next experiment deals with Mus musculus. The experiment can be described thus: Antitumor activity in parous MMTV-Neu transgenic FVB mouse assessed as tumor volume at 25 mg/kg, ip qd for 5 days. More on the design: dose 25 mg/kg. It is filed as functional, organism-based.
Settings: not given
In a few lines: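 Autochthonous mammary tumors in parous FVB MMTV-Neu mice expressing wild-type rat HER2/Neu. Agent given at 25 mg/kg for 5 consecutive days in the first week; paclitaxel cohorts received 13.3 mg/kg i.v. qd 3×/week over the 2-week treatment period. Read-out is fold change in volume of individual tumors, with mean ± SEM per group.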
Turning to `CC1=CC(=O)c2ccccc2C1=O` [MENADIONE], the outcome was Active.

Test system in the next experiment: not listed separately
Briefly: Cytotoxicity against human TREx cells expressing doxycyclin-inducible IDO assessed as cell viability by SRB assay. It is filed as functional. As to conditions: read-out: LD50 (the source's name). In short, it runs like this:
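T-REx cells with inducible human IDO cDNA, seeded at 20000/well in DMEM + 10% FBS, induced 72 h with 20 ng/mL doxycycline, rinsed, then exposed to serial compound dilutions in phenol red-free DMEM + 10% FBS for 18 h, in triplicate.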
For the molecule `CC1=CC(=O)c2ccccc2C1=O` [MENADIONE], the CC50 came out at 126000 nM.

Another experiment has as its target T1, Indoleamine 2,3-dioxygenase 1 (Homo sapiens, UniProt P14902). The experiment can be described thus: Inhibition of purified human recombinant IDO expressed in TREx cells.
Settings: not given
In short, it runs like this:
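T-REx cells carrying doxycycline-inducible human IDO cDNA are seeded at 20000/well and induced 72 h with doxycycline. They are rinsed, then exposed in triplicate to serial dilutions in phenol red-free DMEM + 10% FBS for 18 h and TCA-fixed. Supernatant kynurenine is read with p-DMAB at 490 nm, corrected for SRB viability. IC50 is taken from a sigmoidal curve.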
Target sequence in this assay (P14902 whole entry): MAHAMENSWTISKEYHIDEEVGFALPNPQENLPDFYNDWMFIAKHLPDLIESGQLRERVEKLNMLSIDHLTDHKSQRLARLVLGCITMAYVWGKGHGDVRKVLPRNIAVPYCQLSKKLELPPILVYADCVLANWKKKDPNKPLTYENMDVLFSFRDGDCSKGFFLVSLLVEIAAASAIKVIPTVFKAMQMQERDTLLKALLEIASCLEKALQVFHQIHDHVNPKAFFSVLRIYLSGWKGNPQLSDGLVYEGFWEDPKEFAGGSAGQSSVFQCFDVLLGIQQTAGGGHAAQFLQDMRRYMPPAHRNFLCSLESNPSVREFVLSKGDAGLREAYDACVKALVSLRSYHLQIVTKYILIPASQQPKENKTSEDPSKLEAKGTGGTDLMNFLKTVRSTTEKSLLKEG
Regarding `CC1(C)C=CC2=C(O1)C(=O)c1c(O)cccc1C2=O`, the pIC50 (as a rule, the IC50 on a negative log10 scale, so that one unit is a factor of ten) is 4.16. The same measure, in the same setting: next, `CCCCNC1C2=C(OC(C)(C)C1O)C(=O)c1ccccc1C2=O` (trans isomer): 4.06.

The test system of the next experiment is B16-F10. The experiment can be described thus: Antitumor activity in mouse B16-F10 cells isografted IDO knockout C57BL/6 mouse at 25 mg/kg, ip qd for 5 days. It is filed as functional, organism-based.
Settings: not given
Also on record: dose 25 mg/kg. In short, it runs like this: as §1
Regarding `CC1=CC(=O)c2ccccc2C1=O` [MENADIONE], the outcome was inactive.

The next experiment has as its target T1, Indoleamine 2,3-dioxygenase 1. The experiment can be described thus: Inhibition of purified human recombinant IDO.
Settings: not given
Take `COC1C2=C(OC(C)(C)C1O)C(=O)c1ccccc1C2=O` (trans isomer): the pIC50 is 5.40.

As for `CC1(C)OC2=C(C(=O)c3ccccc3C2=O)C(N2CCOCC2)C1O` (trans isomer), the pIC50 is 6.44.

As for `Cc1c(SC[C@H](NC(=O)CC[C@H](N)C(=O)O)C(=O)NCC(=O)O)c(O)c2ccccc2c1O`, the pIC50 was 6.47.

Turning to `CC1(C)C=CC2=C(O1)C(=O)c1cc(O)ccc1C2=O`, the pIC50 was 5.69.

`CC1(C)C=CC2=C(O1)C(=O)c1cccc(O)c1C2=O`: the pIC50 is 6.72. For `O=C1C=CC(=O)c2c(O)cccc21` [JUGLONE], the pIC50 is 6.00. `O=c1ccoc2ccccc12`: the result was inactive. Still for that read-out and setting: with `CC1=C(C/C=C(\C)CCC[C@H](C)CCC[C@H](C)CCCC(C)C)C(=O)c2ccccc2C1=O` the entry was “inactive”. `COC(=O)C1(C)C=CC2=C(O1)C(=O)c1ccccc1C2=O` (stereo not given): the pIC50 is 6.61. On the same count and under the same terms, next, `CC1=CC(=O)c2ccccc2C1=O` [MENADIONE]: 6.00. As to `COc1ccc2c(c1)C(=O)C1=C(C=CC(C)(C)O1)C2=O`, the pIC50 was 6.03.

As to `O=C1C(Cl)=C(Cl)C(=O)c2ccccc21` [Dichlon], the pIC50 was 6.55. For the molecule `CC1(C)OC2=C(C(=O)c3ccccc3C2=O)[C@@H]2O[C@@H]21`, the pIC50 was 5.31. With `O=C1C=C(O)C(=O)c2ccccc21` [LAWSONE], the pIC50 is 3.17.

On to `CC1(C)CCC2=C(O1)C(=O)c1ccccc1C2=O` [ALPHA-LAPACHONE], for which the pIC50 was 5.36.

For `CC1(C)OC2=C(C(=O)c3ccccc3C2=O)C(SCc2ccccc2)C1O` (trans isomer), the pIC50 is 5.67. Still for that read-out and setting: next, `CC1(C)C=CC2=C(O1)C(=O)c1c(O)cccc1C2=O`: 6.92; `CC1(C)OC2=C(C(=O)c3ccccc3C2=O)C(O)C1Br` (stereo not given): 6.29; `CCCCNC1C2=C(OC(C)(C)C1O)C(=O)c1ccccc1C2=O` (trans isomer): 7.09. Same read-out and setting: with `CC1(C)C=CC2=C(O1)C(=O)c1ccc(O)cc1C2=O` the figure was 5.26. In the case of `O=C1C=CC(=O)C(c2ccccc2)=C1`, the result was inactive. Take `C=CCNC1C2=C(OC(C)(C)C1O)C(=O)c1ccccc1C2=O` (trans isomer): the pIC50 is 6.73. On the same count and under the same terms, next, `O=C1C=Cc2ccccc2C1=O` [1,2-NAPHTHOQUINONE]: 5.15. For the molecule `CC1(C)OC2=C(C(=O)c3ccccc3C2=O)C(O)C1O` (stereo not given), the pIC50 was 5.82.

In the case of `CC1(C)C=CC2=C(O1)C(=O)c1ccccc1C2=O` [DEHYDRO-ALPHA-LAPACHONE], the pIC50 is 6.67. In the case of `O=C1C=CC(=O)C=C1`, the outcome was inactive. With `CC1(C)OC2=C(C(=O)c3ccccc3C2=O)C(OCc2ccccc2)C1O` (stereo not given), the pIC50 was 5.96.

With `CC1=C(SC[C@H](NC(=O)CC[C@H](N)C(=O)O)C(=O)NCC(=O)O)C(=O)c2ccccc2C1=O`, the pIC50 was 6.06. Still for that read-out and setting: next, `CC1(C)OC2=C(C(=O)c3ccccc3C2=O)C(N2CCOCC2)C1O` (cis isomer): 5.96. Consider `CCc1c(C)cc2c(c1O)C(=O)C1=C(C2=O)C(C)(C)C(=O)C(C)(C(=O)OC)O1` (stereo not given), for which the pKi (usually the Ki on a negative log10 scale, so that one unit is a factor of ten) was 6.92.

As to `CCCCN[C@H]1C2=C(OC(C)(C)[C@H]1O)C(=O)c1ccccc1C2=O`, the pIC50 is 6.89.

For `COc1ccc2c(c1)C(=O)C1=C(OC(C)(C)C=C1)C2=O`, the pIC50 was 5.52.

In the case of `COC1=CC(=O)c2ccccc2C1=O` [2-Methoxy-1,4-naphthoquinone], the pIC50 was 6.14.

Turning to `COc1cccc2c1C(=O)C1=C(C=CC(C)(C)O1)C2=O`, the pIC50 is 5.53. For the molecule `CC1=CC(=O)C=CC1=O`, the result was inactive. As for `COc1cccc2c1C(=O)C1=C(OC(C)(C)C=C1)C2=O`, the pIC50 is 5.67. On the same count and under the same terms, next, `COC1C2=C(OC(C)(C)C1O)C(=O)c1ccccc1C2=O` (cis isomer): 6.01. Still for that read-out and setting: next, `CC1(C)OC2=C(C(=O)c3ccccc3C2=O)C(SCc2ccccc2)C1O` (cis isomer): 5.46.

In a further experiment the test system is B16-F10. Briefly: Antitumor activity in mouse B16-F10 cells isografted C57BL/6 mouse at 25 mg/kg, ip qd for 5 days. It is filed as functional, organism-based. More on the design: dose 25 mg/kg.
Settings: not given
In short, it runs like this:
as §1
For `CC1=CC(=O)c2ccccc2C1=O` [MENADIONE], the result was Active.
